In general, IC50 refers to the concentration that inhibits the measured activity by half.

The target of assay [1] is Small ubiquitin-related modifier 1 (Homo sapiens) (UniProt P63165). The assay can be described thus: Inhibition of SUMO1 (unknown origin) assessed as reduction in SUMOylated RanGAP1 level at 50 uM incubated for 60 mins by western blot analysis. The essentials:
(§1)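 Cell-free RanGAP1 SUMOylation reaction; compounds dissolved in the reaction medium at 50 μM for the initial screen, then retested at 5 μM.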
For orientation: Immunoblotting shows a protein as a band on a membrane.

Assay [2] deals with PC-3. The assay can be described thus: Induction of autophagy-mediated apoptosis in human PC3 cells assessed as increase in cleave PARP level at 10 uM measured after 24 hrs by western blot analysis. The class given is functional, cell-based. The essentials: (§2)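 PC3 cells treated at 10 or 20 μM; cleaved PARP and LC3II levels assessed by immunoblot as apoptosis and autophagy markers.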

The test system of assay [3] is PC-3. The assay can be described thus: Induction of autophagy-mediated apoptosis in human PC3 cells assessed as increase in cleave PARP level at 20 uM measured after 24 hrs by western blot analysis. It counts as functional, cell-based. The procedure, abridged: as §2
Assay [4] deals with PC-3. Briefly: Induction of autophagy in human PC3 cells assessed as increased of LC3-II level at 10 uM incubated for 24 hrs by Western blot analysis. The class given is functional, cell-based. The procedure, abridged: as §2
Assay [5] deals with Small ubiquitin-related modifier 1 (Homo sapiens) (UniProt P63165). Briefly: Inhibition of SUMO1 in human PC3 cells assessed as reduction in SUMOylation level at 10 to 20 uM measured after 24 hrs by western blot analysis. The class given is cell-based. Particulars: PC-3, dose microM 10-20, time 24.0 hrs.
Assay [6] has the same target. The assay can be described thus: Inhibition of SUMO1 in human MDA-MB-231 cells assessed as reduction in SUMOylation level at 10 uM measured after 24 hrs by western blot analysis. The class given is cell-based.
Assay [7] relates to PC-3. The assay can be described thus: Induction of autophagy in human PC3 cells assessed as increased of LC3-II level at 20 uM incubated for 24 hrs by Western blot analysis. It counts as functional, cell-based. The procedure, abridged: as §2
Assay [8] has as its target Small ubiquitin-related modifier 2 (Homo sapiens) (UniProt P61956). The assay can be described thus: Inhibition of SUMO2 in human PC3 cells assessed as reduction in SUMOylation level at 10 uM measured after 24 hrs by western blot analysis. It counts as cell-based. Particulars: PC-3.
Another assay relates to PC3 (Homo sapiens). Briefly: Cytotoxicity against human PC3 cells assessed as cell death at 10 to 20 uM incubated for 24 hrs by crystal violet staining based spectrophotometric analysis. Particulars: dose microM 10-20, time 24.0 hrs.
Assay [9] deals with PC-3. Briefly: Cytotoxicity against human PC3 cells assessed as reduction in cell viability incubated for 48 hrs by crystal violet staining based spectrophotometric analysis. It counts as functional. Particulars: PC-3, 48 h. The essentials: (§3)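 PC3 and MDA-MB-231 cells exposed to compounds for 48 h at 10 or 20 μM; viability compared with nontreated cells (significance P ≤ 0.05); IC50 values determined in both lines; at least three independent experiments, mean ± SEM.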

For the next assay, the system named is MDA-MB-231. Briefly: Cytotoxicity against human MDA-MB-231 cells assessed as reduction in cell viability incubated for 48 hrs by crystal violet staining based spectrophotometric analysis. The class given is functional. Particulars: MDA-MB-231, 48 h. The essentials:
as §3

For assay [10], the target named is Small ubiquitin-related modifier 1 (Homo sapiens) (UniProt P63165). Briefly: Inhibition of SUMO1 (unknown origin) assessed as reduction in SUMOylated RanGAP1 level at 5 uM incubated for 60 mins by western blot analysis. The essentials: as §1

Active and inactive are the calls of the source. No cut-off for these calls is given here.

Small ubiquitin-related modifier 2 (Homo sapiens), sequence (P61956 whole entry): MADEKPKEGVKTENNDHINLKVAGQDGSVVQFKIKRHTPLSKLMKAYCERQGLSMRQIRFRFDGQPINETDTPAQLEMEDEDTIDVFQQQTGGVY
Small ubiquitin-related modifier 1 (Homo sapiens), sequence (P63165 whole entry): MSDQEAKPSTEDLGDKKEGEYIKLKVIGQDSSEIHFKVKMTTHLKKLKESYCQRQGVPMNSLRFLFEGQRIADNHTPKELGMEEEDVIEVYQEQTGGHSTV

In the case of `CCCCCCCCCCCCCCCc1ccc(O)c(C(=O)O)c1`, the inhibition entry in assay [1] is “inactive”.
Same read-out and setting: the value for `CCCCCCCCCCC/C=C/c1cccc(C(=O)O)c1O` was “inactive”.
The same measure, in the same setting: then `CCCCCCCCCCCc1cccc(C(=O)O)c1O`, with “inactive”.
On the same count and under the same terms, the value for `CCCCCCCCCCCCCc1ccc(O)c(C(=O)O)c1` was “inactive”.
For the compound `CCCC/C=C/c1cccc(O)c1C(=O)O`, in [1], the inhibition result is “inactive”.
On the same count and under the same terms, then `CCCCCCCCCCCc1ccc(C(=O)O)c(O)c1`, with “inactive”; and `CCCCCCCCCCC/C=C/c1ccc(C(=O)O)c(O)c1`, with “inactive”; and `CCCCCCCCCCC/C=C/c1ccc(O)c(C(=O)O)c1`, with “inactive”.
As to `CCCCCCCCC/C=C/c1ccc(O)c(C(=O)O)c1`, the inhibition result in assay [1] was “inactive”.
Still for that read-out and setting: the value for `CCCCCCCCCCCCCCCc1cccc(C(=O)O)c1O` was “inactive”; that for `CCCCCCCCCCCCCc1ccc(C(=O)O)c(O)c1` was “inactive”; that for `CCCCCCCCCCCCC/C=C/c1ccc(O)c(C(=O)O)c1` was “inactive”.
Take `CCCCCCCCCCCc1cccc(O)c1C(=O)O`: the outcome in the assay with PC-3 [2], in the assay with PC-3 [3], with PC-3 [4], with PC-3 [7] and with PC3 (Homo sapiens) was Active. Moreover, the inhibition entry in assay [1], in assay [5], in assay [6] and in assay [8] was “Active” each time.
Consider `CCCCCCCCCCCCCCCc1cccc(O)c1C(=O)O`, for which, in assay [1], the inhibition entry was “Active”.
Still for that read-out and setting: the value for `CCCCCCCCc1cccc(O)c1C(=O)O` was “inactive”; that for `CCCCCCCCCCCCC/C=C/c1cccc(O)c1C(=O)O` was “Active”.
As for `CCCCCCCCCCCCCc1cccc(C(=O)O)c1O`, the outcome in the assay with PC-3 [2] and with PC-3 [4] was inactive. Besides, the outcome in the assay on PC-3 [3] and in the assay with PC-3 [7] was Active. Besides, the inhibition result in assay [1], in assay [5] and in assay [6] was “inactive” throughout. Also, the IC50 in the assay on PC-3 [9] was found to be 14.8 µM; in the assay on MDA-MB-231 it was 12.8 µM.
Consider `CCCCCCCCCCCCCc1cccc(O)c1C(=O)O`, for which the outcome with PC-3 [2], in the assay on PC-3 [3], in the assay on PC-3 [4], in the assay with PC-3 [7] and in the assay with PC3 (Homo sapiens) was Active. Also, the inhibition result in assay [1], in assay [5], in assay [6] and in [8] was “Active” throughout.
`CCCCCCCCCCCCCCCc1ccc(C(=O)O)c(O)c1`: the inhibition result in assay [1] was “inactive”.
On the same count and under the same terms, then `CCCCCC/C=C/c1cccc(O)c1C(=O)O`, with “inactive”; and `CCCCCCc1cccc(O)c1C(=O)O`, with “inactive”.
Same read-out and setting: then `CCCCCCCCCCCCC/C=C/c1ccc(C(=O)O)c(O)c1`, with “inactive”; and `CCCCCCCCCCCc1ccc(O)c(C(=O)O)c1`, with “inactive”; and `CCCCCCCCCCCCC/C=C/c1cccc(C(=O)O)c1O`, with “inactive”.
In the case of `CCCCCCCCC/C=C/c1cccc(O)c1C(=O)O`, the outcome in the assay on PC-3 [2], with PC-3 [3], in the assay with PC-3 [4], with PC-3 [7] and in the assay with PC3 (Homo sapiens) was Active. Further, the inhibition entry in [1], in assay [5], in assay [6], in [10] and in assay [8] was “Active” throughout.
For the compound `CCCCCCCCC/C=C/c1cccc(C(=O)O)c1O`, the inhibition entry in assay [1] was “inactive”.
As for `CCCCCCCCC/C=C/c1ccc(C(=O)O)c(O)c1`, the inhibition entry in assay [1] is “inactive”.
As to `CCCCCCCCCCC/C=C/c1cccc(O)c1C(=O)O`, the outcome with PC-3 [2], in the assay on PC-3 [3], in the assay on PC-3 [4], in the assay on PC-3 [7] and with PC3 (Homo sapiens) was Active. For the same compound, the inhibition entry in assay [1], in [5], in assay [6], in assay [10] and in [8] was “Active” each time. The IC50 in the assay on PC-3 [9] was found to be 10.8 µM; in the assay with MDA-MB-231, 8.2 µM.

Source of the values: ChEMBL document CHEMBL4725472, “Synthesis and Evaluation of Ginkgolic Acid Derivatives as SUMOylation Inhibitors” (ACS Med Chem Lett, 2020).
